Results from the RNAGym collection of RNA variant scans (doi:10.1126/science.aae0568).
This sample holds only a part of the variants without activity.

B1: tRNA (parent)
chain: GUUCCGUUGGCGUAAUGGUAACGCGUCUCCCUCCUAAGGAGAAGACUGCGGGUUCGAGUCCCGUACGGAACG

Variants of: B1
Experiment: yeast fitness relative to wild type (ratio to wild type); higher = fitter; tRNA-Arg(CCU), competitive growth, 37 C, YPD
Summary of the method: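 Variants of the tRNA-Arg(CCU) gene were chemically synthesised with a 3% per-site mutation rate across 69 sites and placed at the native genomic locus in Saccharomyces cerevisiae. Six parallel replicates of the pooled strains were competed in YPD at 37°C for 24 hours, and gene amplicons from the start and end populations were read by 100-nucleotide paired-end sequencing. Darwinian fitness relative to wild type was derived from changes in genotype frequencies. Genotypes required ≥ 100 starting reads, and estimates < 0.5 were set to 0.5.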

| Variant | yeast fitness |
| --- | --- |
| U19A C33U A36U C66U | ≤ 0.5 |
| U19A C24U G38A U54C C66A | 0.511 |
| U19A G50U | 0.817 |
| U19A C27U G44C G48C | ≤ 0.5 |
| U19A C27G C31U C62U | ≤ 0.5 |
| U19A C27A | 0.775 |
| U19A C27G | 0.581 |
| U19A C34G A40G | ≤ 0.5 |
| U19A G52A | 0.679 |
| U19A C22U G63C | ≤ 0.5 |
| U19A C46A | 1.13 |
| U19A C46U | 0.958 |
| U19A G67A | 0.866 |
| U19A C27U C49U C55U | 0.525 |
| U19A C33U | 0.777 |
| U19A G50A A57C | 0.516 |
| U19A G41C C55G C66G | ≤ 0.5 |
| U19A C30G A40C G67C | ≤ 0.5 |
| U19A U47C | 0.925 |
| U19A U47A | 0.837 |
| U19A U28A A37U A42U | ≤ 0.5 |

| Variant | yeast fitness |
| --- | --- |
| U19A G25C C33A A37G G48A G68A | ≤ 0.5 |
| U19A C33U A36U C60U | ≤ 0.5 |
| U19C | 0.972 |
| U19A G68U | 0.857 |
| U19A G68C | 0.709 |
| U19A U26A U64A | 0.553 |
| U19A C24G C27G C31G C34G A37C A57G C61G | 0.576 |
| U19C A20C A21U G56A A69C | ≤ 0.5 |
| U19C A36C G58C | ≤ 0.5 |
| U19A C46U C55G G68A | ≤ 0.5 |
| U19A C24A U32C A36U C66G | ≤ 0.5 |
| U19C A37C | 0.658 |
| U19C A21U A43C C49U | 0.547 |
| U19A C55G | 0.559 |
| U19A G50A G68C | ≤ 0.5 |
| U19A C22G C34U A42G A43G A70U | ≤ 0.5 |
| U19A U47G G50A | 0.55 |
| U19A A65C C66G A70G | ≤ 0.5 |
| U19A C29G A42C C46A C49G | ≤ 0.5 |
| U19A G25C A43U | 0.657 |
| U19A A65C C66G | ≤ 0.5 |

| Variant | yeast fitness |
| --- | --- |
| U19A C31U A42C A70G | 0.912 |
| U19C A20U G67U A69U | 0.53 |
| U19A G48A G50A C62A G63C | 0.591 |
| U19A C24G C27U C30A G52C G56A | ≤ 0.5 |
| U19A C34G A37U C49G | ≤ 0.5 |
| U19A C24G C27U C30A G52C | 0.571 |
| U19A C24U G25C C49U | ≤ 0.5 |
| U19A U47A G58C | 0.602 |
| U19A C31A A37G C49U | ≤ 0.5 |
| U19A C49U G67A | 0.666 |
| U19C A21C C33U C61A A70C | ≤ 0.5 |
| U19A C24A G48C | ≤ 0.5 |
| U19A C24U C33U C49U | ≤ 0.5 |
| U19C A20C C31G | 0.542 |
| U19C A20C C31A | ≤ 0.5 |
| U19A A43U C55G | 0.55 |
| U19A U32C | 0.848 |
| U19C A20C C31G C49G | ≤ 0.5 |
| U19A U26A C66A | 0.585 |
| U19A A43U A69U | 0.85 |
| U19A G63A | 0.952 |

| Variant | yeast fitness |
| --- | --- |
| U19A C22U U32C C46U | ≤ 0.5 |
| U19A C27G A40G | ≤ 0.5 |
| U19A C22G A42G U54A G67A | ≤ 0.5 |
| U19A C55A C61U | ≤ 0.5 |
| U19A U28G A40C A42G A69C | 0.561 |
| U19A C31G | 1.02 |
| U19A A45C | 0.726 |
| U19A C27U U28C C55U | ≤ 0.5 |
| U19A C33A C34U A36C | ≤ 0.5 |
| U19C A20U G56A | 0.724 |
| U19A A57U G67C | 0.556 |
| U19A C55G A57G | 0.5 |
| U19C A36C G41C C66A | ≤ 0.5 |
| U19C A36C G39A C62G | ≤ 0.5 |
| U19A C29G C33U U47A G51A C61U | ≤ 0.5 |
| U19C A20G G67A | 0.76 |
| U19A G67A A70U | 0.691 |
| U19A C62A | 0.774 |
| U19A C29A U32A U54C C55G C60G | ≤ 0.5 |
| U19A C24G G52C U64G | 0.535 |
| U19A U47C C66U | 0.751 |
